In ChEMBL document CHEMBL3525897, “Metabolism and quantification of [(18)F]DPA-714, a new TSPO positron emission tomography radioligand” (Drug Metab Dispos, 2013):

How the values were obtained:
[1] = Retention time of the compound by LC-MS analysis; format: physicochemical
In short: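 Separation of DPA-714 and its metabolites by LC-MS on reverse-phase Atlantis C18 column (2.1x150 mm) with electrospray ionization.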

Liver microsome = assay: Drug level in Sprague-Dawley rat liver microsomes treated with DPA-714 after 15 to 60 mins by LC-MS/MS analysis

| Compound | Retention_time [1] | Drug metabolism (Liver microsome) |
| --- | --- | --- |
| CCN(CC)C(=O)Cc1c(-c2ccc(OCCF)cc2)nn2c(C)c(O)c(C)nc12 | 16.43 min | metabolite_detected |
| CCN(CC)C(=O)Cc1c(-c2ccc(O)cc2)nn2c(C)cc(C)nc12 | 15.05 min | metabolite_detected |

Continued, values first:

| Retention_time [1] | Drug metabolism (Liver microsome) | Compound |
| --- | --- | --- |
| 16.1 min | metabolite_detected | CCNC(=O)Cc1c(-c2ccc(OCCF)cc2)nn2c(C)cc(C)nc12 |
| 13.88 min | metabolite_detected | CCNC(=O)Cc1c(-c2ccc(OCCF)cc2)nn2c(C)cc(CO)nc12 |
| 15.85 min | metabolite_detected | CCN(CC)C(=O)Cc1c(-c2ccc(OCCF)cc2)nn2c(CO)cc(C)nc12 |
